Where a chain is given by its changes, count along the chain named. “Also recorded” adds a separate entry of the source. Like-named read-outs stand apart in the source and are kept apart here.
How the values were obtained:
TG2 [1] = molecular target: T1, TG2 (Homo sapiens, UniProt P21980); assay: native PAGE analysis of open versus closed states
T1 sequence (P21980 1-687): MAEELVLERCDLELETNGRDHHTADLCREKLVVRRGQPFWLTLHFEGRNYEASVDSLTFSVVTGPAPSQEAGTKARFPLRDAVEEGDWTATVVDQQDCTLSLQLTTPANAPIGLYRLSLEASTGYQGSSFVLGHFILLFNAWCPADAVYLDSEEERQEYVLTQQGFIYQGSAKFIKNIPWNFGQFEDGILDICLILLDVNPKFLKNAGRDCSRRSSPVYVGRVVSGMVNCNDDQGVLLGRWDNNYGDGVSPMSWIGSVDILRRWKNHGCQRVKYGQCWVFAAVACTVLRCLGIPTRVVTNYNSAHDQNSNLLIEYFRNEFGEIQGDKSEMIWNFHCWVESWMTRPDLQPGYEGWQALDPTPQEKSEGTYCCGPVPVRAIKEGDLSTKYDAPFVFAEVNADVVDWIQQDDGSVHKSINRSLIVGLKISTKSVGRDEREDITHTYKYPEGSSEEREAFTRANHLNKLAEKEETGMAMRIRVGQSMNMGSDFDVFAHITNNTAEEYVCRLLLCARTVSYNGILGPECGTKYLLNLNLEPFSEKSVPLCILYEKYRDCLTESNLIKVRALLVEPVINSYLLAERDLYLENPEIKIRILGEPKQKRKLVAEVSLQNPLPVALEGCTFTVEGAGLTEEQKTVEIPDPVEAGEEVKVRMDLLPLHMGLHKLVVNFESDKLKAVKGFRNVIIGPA

[2] = molecular target: T2, TG2 S2A mutant (E396Q/N398S/D400N) (Homo sapiens, UniProt P21980, D400N/E396Q/N398S); assay: deamidation activity of S2A mutant; type: biochemical; conditions: [TG2] = 2.5 μM; [Ca2+] = 5 mM
T2 sequence (P21980 1-687 E396Q/N398S/D400N): T1 sequence (P21980 1-687) with E396Q, N398S, D400N

[3] = test system: extracellular TG2 in WI-38 fibroblasts; assay: 5-BP incorporation into extracellular matrix proteins of WI-38 fibroblasts; type: cell-based
Procedure, shortened: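 WI-38 fibroblasts were grown to confluence, then pre-incubated with vehicle (1% DMSO) or test compound for 30 min. Cells were then given 200 μM 5-(biotinamido)pentylamine for 3 h, fixed and stained. Transamidation was scored as 5-BP incorporated into extracellular matrix proteins, imaged at 5 fields sampled across each well.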

TG2 [4] = molecular target: T1, TG2; assay: microtiter plate transamidation assay; type: biochemical
Procedure, shortened: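 In a microtiter plate format, TG2 incorporated 5-BP into immobilized N,N-dimethylcasein. The incorporated biotin was quantified with streptavidin. Ca2+ was held at the sub-saturating level of 0.6 mM, and the test compound was assayed with or without the stable GTP analog GMP-PNP.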

[5] = molecular target: T3, TG2 S2B mutant (E447Q/E451Q/E452Q/E454Q) (Homo sapiens, UniProt P21980, E447Q/E451Q/E452Q/E454Q); assay: deamidation activity of S2B mutant; type: biochemical; conditions: [TG2] = 2.5 μM; [Ca2+] = 5 mM
T3 sequence (P21980 1-687 E447Q/E451Q/E452Q/E454Q): T1 sequence (P21980 1-687) with E447Q, E451Q, E452Q, E454Q

[6] = molecular target: T4, truncated form of human TG2 (1-466) (Homo sapiens, UniProt P21980); assay: deamidation activity of truncated TG2; type: biochemical; conditions: [TG2] = 0.5 μM; [Ca2+] = 5 mM
T4 sequence (P21980 1-466): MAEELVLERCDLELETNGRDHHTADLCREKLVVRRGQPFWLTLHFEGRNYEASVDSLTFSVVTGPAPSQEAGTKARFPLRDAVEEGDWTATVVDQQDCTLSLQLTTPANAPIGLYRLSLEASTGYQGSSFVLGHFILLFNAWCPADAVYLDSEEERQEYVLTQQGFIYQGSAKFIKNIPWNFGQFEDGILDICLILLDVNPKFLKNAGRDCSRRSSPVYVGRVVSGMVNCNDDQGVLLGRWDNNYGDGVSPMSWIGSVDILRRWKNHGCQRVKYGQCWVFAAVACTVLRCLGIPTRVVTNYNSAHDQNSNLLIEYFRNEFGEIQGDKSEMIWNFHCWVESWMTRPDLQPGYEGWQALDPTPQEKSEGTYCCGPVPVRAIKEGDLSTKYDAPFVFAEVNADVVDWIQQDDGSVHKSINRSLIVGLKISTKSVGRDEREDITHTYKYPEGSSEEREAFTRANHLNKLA
Procedure, shortened: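 The truncated TG2 (residues 1-466) lacks both C-terminal beta-barrel domains and was expressed and purified. It was tested against wild-type TG2 in the deamidation assay at 0.5 μM enzyme and 5 mM Ca2+. Activity was normalized to each protein's own maximum, since kcat and KM differ between the two proteins.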

[7] = molecular target: T5, R580A mutant of human TG2 (Homo sapiens, UniProt P21980, R580A); assay: deamidation activity of R580A mutant; type: biochemical; conditions: [TG2] = 0.5 μM, [Ca2+] = 3 mM
T5 sequence (P21980 1-687 R580A): T1 sequence (P21980 1-687) with R580A
Procedure, shortened: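 Deamidation by wild-type and R580A TG2 was measured side by side with test compound and the GTP analog GMP-PNP, at 0.5 μM enzyme and 3 mM Ca2+.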

human TG2 (V224 variant) = molecular target: T6, human TG2 (V224 variant) (Homo sapiens, UniProt P21980); assay: coupled GDH assay of TG2 deamidation of Cbz-Gln-Gly; type: biochemical; conditions: for mode of inhibition / activation: V224 TG2
T6 sequence (P21980 1-687): T1 sequence (P21980 1-687)

TG2 [8] = conditions: cited from earlier work
[9] = molecular target: T5, R580A mutant of human TG2; conditions: cited from earlier work
TG2 [10] = molecular target: T1, TG2; conditions: active site-directed irreversible inhibitor; cited from earlier work

COc1ccccc1C(=O)/C=C1/C(=O)Nc2cccc(Cl)c21 [CK-IV-55]
influence on relative distribution of open versus closed states of TG2 (TG2 [1]): did not have a measurable influence | inhibitory effect on S2A mutant compared with wild-type [2]: comparable inhibitory effect | extracellular TG2 activity (5-BP incorporation) ([3]; 1 μM compound, 200 μM 5-BP, 3 h): activation of extracellular TG2 | extracellular TG2 activity (5-BP incorporation) ([3]; 10 μM compound, 3 h): TG2 activity was suppressed compared to the 1 μM case | effect on transamidating activity of TG2 (TG2 [4]; 0.6 mM Ca2+ alone): agonism was not observed | effect on transamidation activity of TG2 (TG2 [4]; 0.6 mM Ca2+ and 100 μM GMP-PNP): markedly enhanced | effect on activity of S2B mutant [5]: no effect | extent of inhibition of TG2 (1-466) [6]: total antagonist | agonistic effect in the presence of GMP-PNP ([7]; R580A mutant): evident | inhibitory potency in R580A mutant versus wild-type [7]: unaltered | mode of inhibition / activation (human TG2 (V224 variant); Lineweaver-Burk analysis): non-competitive inhibitor | extent of inhibition of wild-type TG2 (human TG2 (V224 variant); [TG2] = 0.5 μM, [Ca2+] = 5 mM): partial inhibitory character | effect on TG2 catalytic activity at sub-saturating Ca2+ (human TG2 (V224 variant); sub-saturating Ca2+, 0.5-0.7 mM (legend of Figure 4A: 0.5-0.8 mM)): weak but reproducible agonism; also recorded: activated TG2

O=C1Nc2cccc(Cl)c2/C1=C\C(=O)c1ccc(Cl)cc1 [CK-IV-67]
extracellular TG2 activity (5-BP incorporation) ([3]; concentrations not given (data not shown)): higher absolute concentrations of the latter inhibitor were required to see elevated 5-BP incorporation

[Ca+2] [Ca^2+, reference compound]
Kd (TG2 [8]; read-out: Kd, high-affinity Ca2+ binding site, one site (S1)): ~1 µM | Kd (TG2 [8]; read-out: Kd, lower-affinity Ca2+ binding sites, five sites): ~1000 µM | mode of inhibition / activation (human TG2 (V224 variant); Lineweaver-Burk analysis): competitive activator | Ka, activation of V224 TG2 (human TG2 (V224 variant); Lineweaver-Burk analysis, [TG2] = 0.5 μM): 0.6 ± 0.3 mM

Nc1nc2c(ncn2[C@@H]2O[C@H](COP(=O)(O)OP(=O)(O)NP(=O)(O)O)[C@@H](O)[C@H]2O)c(=O)[nH]1 [GMP-PNP, reference compound]
inhibition of R580A mutant [9]: attenuated | mode of inhibition / activation (human TG2 (V224 variant); Lineweaver-Burk analysis): competitive inhibitor

Ac-P(DON)LPF-NH2
effect on TG2 conformation (TG2 [10]): locks TG2 in the open state
